In ChEMBL document CHEMBL4346654 (Eur J Med Chem, 2019):
≈ marks a conversion by molar mass, not a printed value.

Key:
[1] = test system: Streptococcus pyogenes; assay: Bactericidal activity against MLS-resistant Streptococcus pyogenes 01-968 expressing inducible ermB gene pretreated followed by subculture in absence of compound measured after 24 hrs; type: functional
In short: (§1)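 MBC assay. Following MIC determination by CLSI standard two-fold broth dilution, samples at 1–8 fold MIC were transferred to fresh culture medium. They were subcultured for 24 h without antibiotic. Isolates were identified by 16S rDNA sequencing. S. aureus ATCC 29213 was used as a control strain.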

[2] = test system: Rattus norvegicus; assay: Ratio of test compound half life to telithromycin half life in Sprague-Dawley rat at 20 mg/kg, po after 0.25 to 24 hrs by LC-MS/MS analysis; type: ADME, organism-based; details: in vivo
[3] = test system: Streptococcus pneumoniae; assay: Antibacterial activity against penicillin-susceptible Streptococcus pneumoniae PU 09 expressing mef gene assessed as reduction in microbial growth by CLSI based two-fold broth dilution method; type: functional
[4] = test system: Streptococcus pyogenes; assay: Antibacterial activity against MLS-resistant Streptococcus pyogenes 01-968 expressing inducible ermB gene assessed as reduction in microbial growth by CLSI based two-fold broth dilution method; type: functional
[5] = test system: Streptococcus pyogenes; assay: Selectivity ratio of MBC to MIC for MLS-resistant Streptococcus pyogenes 12-206 expressing constitutive ermA gene; type: functional
In short: (§2)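 MBC/MIC ratio. MIC was measured by CLSI standard two-fold broth dilution. MBC was measured by transferring samples at 1–8 fold MIC to culture medium and subculturing for 24 h without antibiotic. Isolates were identified by 16S rDNA sequencing.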

[6] = AUCinfinity in Sprague-Dawley rat at 20 mg/kg, po after 0.25 to 24 hrs by LC-MS/MS analysis; type: ADME, organism-based; parameters: dose 20 mg/kg, time infinity, route oral; details: in vivo
In short: (§3)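 Male SD rats were given a single 20 mg/Kg oral dose. Blood was sampled at 0.25, 0.5, 1, 2, 4, 6, 8 and 24 h and centrifuged at 2500 g for 5 min at 4 °C. Drug levels were quantified by LC-MS/MS. t1/2, Cmax, Tmax, CL, MRT and AUC were calculated from the concentration–time data.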

[7] = Half life in Sprague-Dawley rat at 20 mg/kg, po after 0.25 to 24 hrs by LC-MS/MS analysis; type: ADME, organism-based; details: in vivo; in short: as §3
[8] = test system: Streptococcus pneumoniae; assay: Bactericidal activity against penicillin-susceptible Streptococcus pneumoniae PU 09 expressing mef gene pretreated followed by subculture in absence of compound measured after 24 hrs; type: functional
In short: (§4)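 Isolates were identified by 16S rDNA sequencing. MIC was determined by CLSI-recommended two-fold broth dilution. For MBC, samples from 1–8 fold MIC were transferred to culture medium and subcultured for 24 h without antibiotic.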

[9] = test system: Staphylococcus aureus; assay: Antibacterial activity against MLS-resistant Staphylococcus aureus PU 32 expressing inducible ermA gene assessed as reduction in microbial growth by CLSI based two-fold broth dilution method; type: functional
[10] = test system: Haemophilus influenzae; assay: Selectivity ratio of MBC to MIC for azithromycin-susceptible Haemophilus influenzae ATCC 49247; type: functional; in short: as §4
[11] = test system: Staphylococcus aureus; assay: Antibacterial activity against MLS-resistant Staphylococcus aureus PU 20 expressing constitutive ermC gene assessed as reduction in microbial growth by CLSI based two-fold broth dilution method; type: functional
[12] = AUC (0 to t) in Sprague-Dawley rat at 20 mg/kg, po after 0.25 to 24 hrs by LC-MS/MS analysis; type: ADME, organism-based; parameters: time upper 24 hr, dose 20 mg/kg, time lower 0.25 hr, route oral; details: in vivo; in short: as §3
[13] = test system: Streptococcus pyogenes; assay: Selectivity ratio of MBC to MIC for MLS-resistant Streptococcus pyogenes 01-968 expressing inducible ermB gene; type: functional; in short: as §2
[14] = test system: Haemophilus influenzae; assay: Bactericidal activity against azithromycin-susceptible Haemophilus influenzae ATCC 49247 pretreated followed by subculture in absence of compound measured after 24 hrs; type: functional; in short: as §4
[15] = test system: Streptococcus pyogenes; assay: Antibacterial activity against Streptococcus pyogenes 12-207 expressing mef gene assessed as reduction in microbial growth by CLSI based two-fold broth dilution method; type: functional
[16] = Ratio of test compound MRT to telithromycin MRT in Sprague-Dawley rat at 20 mg/kg, po after 0.25 to 24 hrs by LC-MS/MS analysis; type: ADME, organism-based; details: in vivo
[17] = test system: Moraxella catarrhalis; assay: Bactericidal activity against erythromycin-susceptible Moraxella catarrhalis 13L332 pretreated followed by subculture in absence of compound measured after 24 hrs; type: functional; in short: as §4
[18] = test system: Streptococcus pneumoniae; assay: Antibacterial activity against Streptococcus pneumoniae 07P390 expressing constitutive ermB gene assessed as reduction in microbial growth by CLSI based two-fold broth dilution method; type: functional
[19] = test system: Streptococcus pyogenes; assay: Antibacterial activity against MLS-resistant Streptococcus pyogenes 12-206 expressing constitutive ermA gene assessed as reduction in microbial growth by CLSI based two-fold broth dilution method; type: functional
[20] = MRT in Sprague-Dawley rat at 20 mg/kg, po after 0.25 to 24 hrs by LC-MS/MS analysis; type: ADME, organism-based; details: in vivo; in short: as §3
[21] = test system: Streptococcus pyogenes; assay: Selectivity ratio of MBC to MIC for Streptococcus pyogenes 12-207 expressing mef gene; type: functional; in short: as §4
[22] = test system: Haemophilus influenzae; assay: Antibacterial activity against azithromycin-susceptible Haemophilus influenzae ATCC 49247 assessed as reduction in microbial growth by CLSI based two-fold broth dilution method; type: functional
[23] = test system: Rattus norvegicus; assay: Ratio of test compound plasma clearance to telithromycin plasma clearance in Sprague-Dawley rat at 20 mg/kg, po after 0.25 to 24 hrs by LC-MS/MS analysis; type: ADME, organism-based; details: in vivo
[24] = test system: Staphylococcus aureus; assay: Bactericidal activity against MLS/methicillin-resistant Staphylococcus aureus PU 32 expressing inducible ermA gene pretreated followed by subculture in absence of compound measured after 24 hrs; type: functional; in short: as §1
[25] = biological target: Cytochrome P450 3A4 (Homo sapiens, UniProt P08684); assay: Inhibition of CYP3A4 in human liver microsomes assessed as reduction in metabolite formation using midazolam as substrate incubated for 10 mins in presence of NADPH by HPLC based mass spectrometric method; type: ADME
In short: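 Human liver microsome CYP3A4 with midazolam substrate in 0.1 M potassium phosphate buffer was prewarmed at 37 °C for 5 min. Compound and 25 mM NADPH solution (stock) were added, then incubated at 37 °C for 10 min. Ketoconazole served as the positive inhibitor. Metabolite was measured by UPLC–triple quadrupole MS as the metabolite/internal standard peak area ratio, and IC50 was derived by curve fitting.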

[26] = test system: Streptococcus pneumoniae; assay: Bactericidal activity against erythromycin-susceptible Streptococcus pneumoniae ATCC49619 pretreated followed by subculture in absence of compound measured after 24 hrs; type: functional; in short: as §4
[27] = test system: Rattus norvegicus; assay: Ratio of test compound AUC to telithromycin AUC in Sprague-Dawley rat at 20 mg/kg, po after 0.25 to 24 hrs by LC-MS/MS analysis; type: ADME, organism-based; details: in vivo
[28] = test system: Streptococcus pneumoniae; assay: Selectivity ratio of MBC to MIC for penicillin-susceptible Streptococcus pneumoniae PU 09 expressing mef gene; type: functional; in short: as §4
[29] = test system: Moraxella catarrhalis; assay: Antibacterial activity against erythromycin-susceptible Moraxella catarrhalis 13L332 assessed as reduction in microbial growth by CLSI based two-fold broth dilution method; type: functional
[30] = Tmax in Sprague-Dawley rat at 20 mg/kg, po after 0.25 to 24 hrs by LC-MS/MS analysis; type: ADME, organism-based; details: in vivo; in short: as §3
[31] = test system: Streptococcus pyogenes; assay: Bactericidal activity against Streptococcus pyogenes 12-207 expressing mef gene pretreated followed by subculture in absence of compound measured after 24 hrs; type: functional; in short: as §4
[32] = test system: Streptococcus pneumoniae; assay: Antibacterial activity against erythromycin-susceptible Streptococcus pneumoniae ATCC49619 assessed as reduction in microbial growth by CLSI based two-fold broth dilution method; type: functional
[33] = test system: Streptococcus pneumoniae; assay: Bactericidal activity against Streptococcus pneumoniae 07P390 expressing constitutive ermB gene pretreated followed by subculture in absence of compound measured after 24 hrs; type: functional; in short: as §4
[34] = test system: Staphylococcus aureus; assay: Selectivity ratio of MBC to MIC for MLS/methicillin-resistant Staphylococcus aureus PU 32 expressing inducible ermA gene; type: functional; in short: as §2
[35] = test system: Streptococcus pyogenes; assay: Bactericidal activity against MLS-resistant Streptococcus pyogenes 12-206 expressing constitutive ermA gene pretreated followed by subculture in absence of compound measured after 24 hrs; type: functional; in short: as §1
[36] = test system: Moraxella catarrhalis; assay: Selectivity ratio of MBC to MIC for erythromycin-susceptible Moraxella catarrhalis 13L332; type: functional; in short: as §4
[37] = test system: Streptococcus pneumoniae; assay: Selectivity ratio of MBC to MIC for Streptococcus pneumoniae 07P390 expressing constitutive ermB gene; type: functional; in short: as §4
[38] = test system: Staphylococcus aureus; assay: Bactericidal activity against MLS-resistant Staphylococcus aureus PU 20 expressing constitutive ermC gene pretreated followed by subculture in absence of compound measured after 24 hrs; type: functional; in short: as §1
[39] = Cmax in Sprague-Dawley rat at 20 mg/kg, po after 0.25 to 24 hrs by LC-MS/MS analysis; type: ADME, organism-based; parameters: dose 20 mg/kg, route oral; details: in vivo; in short: as §3

Sequence of Cytochrome P450 3A4 (P08684 whole entry): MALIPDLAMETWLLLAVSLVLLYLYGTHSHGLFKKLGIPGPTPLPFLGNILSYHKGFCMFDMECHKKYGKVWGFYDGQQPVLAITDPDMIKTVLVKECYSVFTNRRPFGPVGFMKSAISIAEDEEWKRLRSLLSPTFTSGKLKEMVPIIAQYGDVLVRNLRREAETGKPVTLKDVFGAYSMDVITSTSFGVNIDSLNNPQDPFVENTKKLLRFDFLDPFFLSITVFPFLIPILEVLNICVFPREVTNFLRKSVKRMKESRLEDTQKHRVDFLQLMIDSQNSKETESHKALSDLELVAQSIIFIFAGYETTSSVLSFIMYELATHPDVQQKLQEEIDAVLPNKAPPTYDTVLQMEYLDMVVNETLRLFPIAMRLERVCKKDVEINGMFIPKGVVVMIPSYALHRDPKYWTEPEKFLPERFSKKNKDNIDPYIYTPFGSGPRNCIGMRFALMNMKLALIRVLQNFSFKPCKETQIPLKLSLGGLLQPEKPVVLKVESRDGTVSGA

SMILES: CC[C@H]1OC(=O)[C@@](C)(F)C(=O)[C@H](C)[C@@H](O[C@@H]2O[C@H](C)C[C@H](N(C)C)[C@H]2O)[C@](C)(OC)C[C@@H](C)/C(=N\OC/C=C/c2ccc3c(c2)c(=O)c(C(N)=O)cn3CC)[C@H](C)[C@H]2OC(=O)O[C@@]21C
- MBC [1]: > 0.016 µg/mL
- Ratio [2]: 2.5 to 3.6
- MIC [3]: 0.25 µg/mL
- MIC [4]: ≤ 0.002 µg/mL
- Selectivity ratio [5]: >8
- AUC [6]: 1538 ng·h/mL
- half-life [7]: 3.03 h
- MBC [8]: 0.25 µg/mL (≈ 0.277 µM)
- MIC [9]: 0.5 µg/mL
- Selectivity ratio [10]: 8
- MIC [11]: 128 µg/mL
- AUC(0-t) [12]: 1460 ng·h/mL
- Selectivity ratio [13]: >8
- MBC [14]: 256 µg/mL (≈ 284 µM)
- MIC [15]: 0.062 µg/mL
- Ratio [16]: 2.3 to 2.6
- MBC [17]: > 32 µg/mL
- MIC [18]: 0.062 µg/mL
- MIC [19]: 0.5 µg/mL
- MRT [20]: 7.42 h
- Selectivity ratio [21]: 8
- MIC [22]: 32 µg/mL
- Ratio [23]: 1.5
- MBC [24]: > 4 µg/mL
- IC50 [25]: 5.14 µM
- MBC [26]: ≤ 0.008 µg/mL
- Ratio AUC [27]: 1.6
- Selectivity ratio [28]: 1
- MIC [29]: 4 µg/mL
- Tmax [30]: 7 h
- MBC [31]: 0.5 µg/mL (≈ 0.555 µM)
- MIC [32]: ≤ 0.008 µg/mL
- MBC [33]: > 0.5 µg/mL
- Selectivity ratio [34]: >8
- MBC [35]: > 4 µg/mL
- Selectivity ratio [36]: >8
- Selectivity ratio [37]: >8
- MBC [38]: > 256 µg/mL
- Cmax [39]: 124 ng/mL
